Experimental data: ChEMBL document CHEMBL1158173, “Carbodithioic acid esters of fluoxetine, a novel class of dual-function spermicides” (2008)
In brackets after ≈: the same amount, converted by molar mass. Activity calls are given as the source filed them. The rule behind the calls is not given here.

Tests used:
Type in all cases: functional
[1] = (§1) Spermicidal activity in liquefied human semen assessed as drug level required to kill 100% sperm in 20 seconds
Candida albicans [2] = test: Antifungal activity against Candida albicans after 48 hrs by broth microdilution technique
Cryptococcus neoformans = test: Antifungal activity against Cryptococcus neoformans after 48 hrs by broth microdilution technique
Sporothrix schenckii = test: Antifungal activity against Sporothrix schenckii after 48 hrs by broth microdilution technique
[3] = system: Trichophyton mentagrophytes; test: Antifungal activity against Trichophyton mentagrophytes after 48 hrs by broth microdilution technique
Aspergillus fumigatus = test: Antifungal activity against Aspergillus fumigatus after 48 hrs by broth microdilution technique
Candida parapsilosis [4] = test: (§2) Antifungal activity against Candida parapsilosis ATCC 22019 after 48 hrs by broth microdilution technique; settings: for MIC: Lodderomyces parapsilosis, ATCC 22019, 48 h
Trichomonas vaginalis = test: Antitrichomonas activity against Trichomonas vaginalis after 48 hrs by trypan blue staining
Procedure, shortened: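 Trichomonas vaginalis was grown in TYM medium and used in log phase, one day after routine subculture. Compounds in DMSO stock were serially diluted in TYM medium, with DMSO/TYM as vehicle control. Wells received 5 × 10³ trophozoites and were incubated anaerobically at 37 °C. Viability was scored daily by trypan blue and cell counts, and MIC was read at 48 h. Finer dilutions were then retested, and the final MIC was taken from a concentration versus viable-trophozoite-number curve.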

Sperm = test: as §1
Candida albicans [5] = test: Antifungal activity against Candida albicans MTCC 183 after 48 hrs by broth microdilution technique; settings: MTCC 183, 48 h
Candida albicans [6] = test: Antifungal activity against Candida albicans MTCC 1346 after 48 hrs by broth microdilution technique; settings: MTCC 1346, 48 h
Candida albicans [7] = test: Antifungal activity against Candida albicans ATCC 10231 after 48 hrs by broth microdilution technique; settings: ATCC 10231, 48 h
Pichia kudriavzevii = test: Antifungal activity against Candida krusei ATCC 6258 after 48 hrs by broth microdilution technique; settings: ATCC 6258, 48 h
Candida parapsilosis [8] = test: as §2; settings: Lodderomyces parapsilosis, ATCC 22019, 48 h
Candida albicans [9] = test: Antifungal activity against Candida albicans ATCC 10453 after 48 hrs by broth microdilution technique; settings: ATCC 10453, 48 h
Candida albicans [10] = test: Antifungal activity against Candida albicans ATCC 6019 after 48 hrs by broth microdilution technique; settings: ATCC 6019, 48 h
Candida albicans [11] = test: Antifungal activity against Candida albicans ATCC 66027 after 48 hrs by broth microdilution technique; settings: ATCC 66027, 48 h

| SMILES | MEC [1] | MIC (Candida albicans [2]) | MIC (Cryptococcus neoformans) | MIC (Sporothrix schenckii) | MIC [3] | MIC (Aspergillus fumigatus) | MIC (Candida parapsilosis [4]) | MIC (Trichomonas vaginalis) | Activity (Sperm) | Activity (Candida albicans [2]) | Activity (Cryptococcus neoformans) | Activity (Sporothrix schenckii) | Activity [3] | Activity (Aspergillus fumigatus) | Activity (Candida parapsilosis [4]) | also measured |
| --- | --- | --- | --- | --- | --- | --- | --- | --- | --- | --- | --- | --- | --- | --- | --- | --- |
| CN(C)CCSC(=S)N(C)CCC(Oc1ccc(C(F)(F)F)cc1)c1ccccc1 (configuration not stated) | 1% | 50 µg/mL (≈ 110 µM) | 50 µg/mL (≈ 110 µM) | 12.5 µg/mL (≈ 27.4 µM) | 6.25 µg/mL (≈ 13.7 µM) | 25 µg/mL (≈ 54.8 µM) | 50 µg/mL (≈ 110 µM) | 52 µg/mL (≈ 114 µM) | – | – | – | – | – | – | – | – |
| CN(CCC(Oc1ccc(C(F)(F)F)cc1)c1ccccc1)CC(O)CSC(=S)N1CCCCCC1 (configuration not stated) | – | – | – | – | – | – | – | – | inactive | inactive | inactive | inactive | inactive | inactive | inactive | – |
| CN(CCC(Oc1ccc(C(F)(F)F)cc1)c1ccccc1)C(=S)SCCN1CCCCC1 (configuration not stated) | 1% | 3.12 µg/mL (≈ 6.28 µM) | 1.56 µg/mL (≈ 3.14 µM) | 6.25 µg/mL (≈ 12.6 µM) | 6.25 µg/mL (≈ 12.6 µM) | 12.5 µg/mL (≈ 25.2 µM) | 1.56 µg/mL (≈ 3.14 µM) | 13.5 µg/mL (≈ 27.2 µM) | – | – | – | – | – | – | – | – |
| CCN(CC)CCSC(=S)N(C)CCC(Oc1ccc(C(F)(F)F)cc1)c1ccccc1 (configuration not stated) | 1% | 50 µg/mL (≈ 103 µM) | 50 µg/mL (≈ 103 µM) | 6.25 µg/mL (≈ 12.9 µM) | 12.5 µg/mL (≈ 25.8 µM) | 6.25 µg/mL (≈ 12.9 µM) | 50 µg/mL (≈ 103 µM) | 24 µg/mL (≈ 49.5 µM) | – | – | – | – | – | – | – | – |
| CN(CCC(Oc1ccc(C(F)(F)F)cc1)c1ccccc1)C(=S)SCC(O)CN1CCCCC1 (configuration not stated) | – | – | – | – | 50 µg/mL (≈ 94.9 µM) | – | 50 µg/mL (≈ 94.9 µM) | – | inactive | inactive | inactive | inactive | – | inactive | – | – |
| CN(CCC(Oc1ccc(C(F)(F)F)cc1)c1ccccc1)CC(O)CSC(=S)N1CCCC1 (configuration not stated) | – | – | – | – | – | – | – | – | inactive | inactive | inactive | inactive | inactive | inactive | inactive | – |
| CN(CCC(Oc1ccc(C(F)(F)F)cc1)c1ccccc1)C(=S)SCC(O)CN1CCCCCC1 (configuration not stated) | 0.5% | 50 µg/mL (≈ 92.5 µM) | – | – | 25 µg/mL (≈ 46.2 µM) | 25 µg/mL (≈ 46.2 µM) | 50 µg/mL (≈ 92.5 µM) | > 200 µg/mL | – | – | inactive | inactive | – | – | – | – |
| CCCCCCCCCc1ccc(OCCOCCOCCOCCOCCOCCOCCOCCOCCO)cc1 [NONOXYNOL 9] | 0.05% | – | – | – | – | – | 50 µg/mL (≈ 81.1 µM) | 23 µg/mL (≈ 37.3 µM) | – | inactive | inactive | inactive | inactive | inactive | – | – |
| OC(Cn1cncn1)(Cn1cncn1)c1ccc(F)cc1F [FLUCONAZOLE] | – | 0.5 µg/mL (≈ 1.63 µM) | – | – | – | – | – | – | – | – | – | – | – | – | – | MIC (Candida albicans [5]): 0.5 µg/mL (≈ 1.63 µM); MIC (Candida albicans [6]): 2 µg/mL (≈ 6.53 µM); MIC (Candida albicans [7]): 1 µg/mL (≈ 3.27 µM); MIC (Pichia kudriavzevii): 4 µg/mL (≈ 13.1 µM); MIC (Candida parapsilosis [8]): 1 µg/mL (≈ 3.27 µM); MIC (Candida albicans [9]): 1 µg/mL (≈ 3.27 µM); MIC (Candida albicans [10]): 0.25 µg/mL (≈ 0.816 µM); MIC (Candida albicans [11]): 0.25 µg/mL (≈ 0.816 µM) |
| CN(CCC(Oc1ccc(C(F)(F)F)cc1)c1ccccc1)C(=S)SCC(O)CN1CCCC1 (configuration not stated) | 0.5% | – | – | 50 µg/mL (≈ 97.5 µM) | 25 µg/mL (≈ 48.8 µM) | 50 µg/mL (≈ 97.5 µM) | 50 µg/mL (≈ 97.5 µM) | 6.95 µg/mL (≈ 13.6 µM) | – | inactive | inactive | – | – | – | – | – |
| Cc1ncc([N+](=O)[O-])n1CCO [METRONIDAZOLE] | – | – | – | – | – | – | – | 0.54 µg/mL (≈ 3.16 µM) | inactive | inactive | inactive | inactive | inactive | inactive | inactive | – |
| CN(CCC(Oc1ccc(C(F)(F)F)cc1)c1ccccc1)CC(O)CSC(=S)N1CCOCC1 (configuration not stated) | – | – | – | 25 µg/mL (≈ 47.3 µM) | 12.5 µg/mL (≈ 23.6 µM) | – | 50 µg/mL (≈ 94.6 µM) | – | inactive | inactive | inactive | – | – | inactive | – | – |
| CN(CCC(Oc1ccc(C(F)(F)F)cc1)c1ccccc1)C(=S)SCCCl (configuration not stated) | 1% | 50 µg/mL (≈ 112 µM) | 50 µg/mL (≈ 112 µM) | 25 µg/mL (≈ 55.8 µM) | 12.5 µg/mL (≈ 27.9 µM) | 50 µg/mL (≈ 112 µM) | 25 µg/mL (≈ 55.8 µM) | > 200 µg/mL | – | – | – | – | – | – | – | – |
| CN(CCC(Oc1ccc(C(F)(F)F)cc1)c1ccccc1)C(=S)SCc1ccccc1 (configuration not stated) | 1% | – | – | – | – | – | – | > 200 µg/mL | – | inactive | inactive | inactive | inactive | inactive | inactive | – |
| CN1CCN(C(=S)SCC(O)CN(C)CCC(Oc2ccc(C(F)(F)F)cc2)c2ccccc2)CC1 (configuration not stated) | 1% | – | 12.5 µg/mL (≈ 23.1 µM) | – | 25 µg/mL (≈ 46.2 µM) | – | – | 6.68 µg/mL (≈ 12.3 µM) | – | inactive | – | inactive | – | inactive | inactive | – |
| CCN(CC)CC(O)CSC(=S)N(C)CCC(Oc1ccc(C(F)(F)F)cc1)c1ccccc1 (configuration not stated) | 0.5% | – | – | – | 25 µg/mL (≈ 48.6 µM) | 50 µg/mL (≈ 97.1 µM) | 50 µg/mL (≈ 97.1 µM) | > 200 µg/mL | – | inactive | inactive | inactive | – | – | – | – |
| CN(CCC(Oc1ccc(C(F)(F)F)cc1)c1ccccc1)C(=S)SCC(O)CN1CCOCC1 (configuration not stated) | – | – | – | – | – | 50 µg/mL (≈ 94.6 µM) | – | – | inactive | inactive | inactive | inactive | inactive | – | inactive | – |
| CN(CCC(Oc1ccc(C(F)(F)F)cc1)c1ccccc1)CC(O)CSC(=S)N(C)Cc1ccccc1 (configuration not stated) | – | – | – | – | – | – | – | – | inactive | inactive | inactive | inactive | inactive | inactive | inactive | – |
| CNCCC(Oc1ccc(C(F)(F)F)cc1)c1ccccc1 (configuration not stated) [FLUOXETINE] | – | 50 µg/mL (≈ 162 µM) | 25 µg/mL (≈ 80.8 µM) | 50 µg/mL (≈ 162 µM) | 50 µg/mL (≈ 162 µM) | – | 50 µg/mL (≈ 162 µM) | 28 µg/mL (≈ 90.5 µM) | – | – | – | – | – | inactive | – | – |
| CN(CCC(Oc1ccc(C(F)(F)F)cc1)c1ccccc1)C(=S)SCCN1CCOCC1 (configuration not stated) | – | – | – | – | – | – | – | – | inactive | inactive | inactive | inactive | inactive | inactive | inactive | – |
| CN(CCC(Oc1ccc(C(F)(F)F)cc1)c1ccccc1)CC(O)CSC(=S)N1CCCCC1 (configuration not stated) | – | – | 25 µg/mL (≈ 47.5 µM) | – | – | – | – | – | inactive | inactive | – | inactive | inactive | inactive | inactive | – |
| CN(CCC(Oc1ccc(C(F)(F)F)cc1)c1ccccc1)C(=S)SCCN1CCCC1 (configuration not stated) | 0.05% | 6.25 µg/mL (≈ 12.9 µM) | 3.12 µg/mL (≈ 6.46 µM) | 25 µg/mL (≈ 51.8 µM) | 12.5 µg/mL (≈ 25.9 µM) | 12.5 µg/mL (≈ 25.9 µM) | 3.12 µg/mL (≈ 6.46 µM) | 14 µg/mL (≈ 29 µM) | – | – | – | – | – | – | – | MIC (Candida albicans [5]): 3.12 µg/mL (≈ 6.47 µM); MIC (Candida albicans [6]): 6.25 µg/mL (≈ 12.9 µM); MIC (Candida albicans [7]): 6.25 µg/mL (≈ 12.9 µM); MIC (Pichia kudriavzevii): 6.25 µg/mL (≈ 12.9 µM); MIC (Candida parapsilosis [8]): 3.12 µg/mL (≈ 6.47 µM); MIC (Candida albicans [9]): 6.25 µg/mL (≈ 12.9 µM); MIC (Candida albicans [10]): 6.25 µg/mL (≈ 12.9 µM); MIC (Candida albicans [11]): 6.25 µg/mL (≈ 12.9 µM) |
| CN(CCC(Oc1ccc(C(F)(F)F)cc1)c1ccccc1)C(=S)[S-].[Na+] (configuration not stated) | 1% | – | 25 µg/mL | – | – | – | – | 96 µg/mL | – | inactive | – | inactive | inactive | inactive | inactive | – |
| CN1CCN(CC(O)CSC(=S)N(C)CCC(Oc2ccc(C(F)(F)F)cc2)c2ccccc2)CC1 (configuration not stated) | 0.5% | 50 µg/mL (≈ 92.3 µM) | 25 µg/mL (≈ 46.2 µM) | 25 µg/mL (≈ 46.2 µM) | 25 µg/mL (≈ 46.2 µM) | 25 µg/mL (≈ 46.2 µM) | 50 µg/mL (≈ 92.3 µM) | 12 µg/mL (≈ 22.2 µM) | – | – | – | – | – | – | – | – |
